Several values for one entry are separate records, joined by “and”; a condition that tells them apart may be missing. Equal entries are not always repeated.
Experiments:
Assay type in all cases: toxicity, cell-based
Fibroblast = assay: Multiplex assay against human fibroblast; details: number of replicates 2
Method in brief: (§1)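 Cells stained live at seeding with Hoechst33342, BioTracker Green Microtubule Cytoskeleton Dye, MitoTracker Red and Annexin V Alexa Fluor 680 were imaged on a CQ1 microscope at 37°C and 5% CO2 after compound addition. Their classification by CellPathfinder machine-learning gating ran from Hoechst high-intensity objects versus normal cells, to healthy, pyknosed or fragmented nuclei among normal cells, to mitotic or apoptotic among pyknosed cells. Tubulin, mitochondrial-mass and membrane-permeability phenotypes are per cents of healthy-nucleus cells.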

U2OS = assay: Multiplex assay against U2OS; details: human, number of replicates 2; method in brief: as §1
HEK-293T = assay: Multiplex assay against HEK293T; details: human, number of replicates 2; method in brief: as §1
[1] = 12 h, 1 µM, compound concentration 1 uM
[2] = 12 h, 10 µM, compound concentration 10 uM
[3] = 24 h, 1 µM, compound concentration 1 uM
[4] = 24 h, 10 µM, compound concentration 10 uM
[5] = 48 h, 1 µM, compound concentration 1 uM
[6] = 48 h, 10 µM, compound concentration 10 uM

## Cn1cc(-c2ccc(N(C(=O)NCc3ccccc3)[C@H]3CC[C@H](Nc4ccc(C#N)cn4)CC3)cc2)ccc1=O
Fibroblast; [1]
  Population Apoptotic (%): 46%
  Population Fragmented Nuclei (%): 8% and 18%
  Population Healthy Nuclei (%): 72% and 60%
  Population Hoechst High Intensity Objects (%): 0%
  Population Membrane Permeable-Phenotype (%): 6%
  Population Mitochondria Different-Phenotype (%): 1% and 2%
  Population Mitotic Cells (%): 53%
  Population Normal (%): 100%
  Population Pyknosed Nuclei (%): 19% and 21%
  Population Tubulin-Different-Phenotype (%): 9% and 11%
  Total Cell Count: 155 and 181
Fibroblast; [2]
  Population Apoptotic (%): 39% and 40%
  Population Fragmented Nuclei (%): 8% and 9%
  Population Healthy Nuclei (%): 55% and 72%
  Population Hoechst High Intensity Objects (%): 0%
  Population Membrane Permeable-Phenotype (%): 16% and 14%
  Population Mitochondria Different-Phenotype (%): 3%
  Population Mitotic Cells (%): 60% and 59%
  Population Normal (%): 99%
  Population Pyknosed Nuclei (%): 36% and 18%
  Population Tubulin-Different-Phenotype (%): 75% and 55%
  Total Cell Count: 249 and 273
Fibroblast; [3]
  Population Apoptotic (%): 38% and 48%
  Population Fragmented Nuclei (%): 12% and 15%
  Population Healthy Nuclei (%): 73% and 64%
  Population Hoechst High Intensity Objects (%): 0%
  Population Membrane Permeable-Phenotype (%): 4% and 7%
  Population Mitochondria Different-Phenotype (%): 0% and 1%
  Population Mitotic Cells (%): 61% and 51%
  Population Normal (%): 99%
  Population Pyknosed Nuclei (%): 14% and 20%
  Population Tubulin-Different-Phenotype (%): 11%
  Total Cell Count: 149 and 180
Fibroblast; [4]
  Population Apoptotic (%): 54% and 81%
  Population Fragmented Nuclei (%): 10%
  Population Healthy Nuclei (%): 44% and 47%
  Population Hoechst High Intensity Objects (%): 0%
  Population Membrane Permeable-Phenotype (%): 18%
  Population Mitochondria Different-Phenotype (%): 7% and 5%
  Population Mitotic Cells (%): 45% and 18%
  Population Normal (%): 99%
  Population Pyknosed Nuclei (%): 44% and 42%
  Population Tubulin-Different-Phenotype (%): 79% and 63%
  Total Cell Count: 231 and 271
Fibroblast; [5]
  Population Apoptotic (%): 76% and 60%
  Population Fragmented Nuclei (%): 17% and 16%
  Population Healthy Nuclei (%): 68%
  Population Hoechst High Intensity Objects (%): 0%
  Population Membrane Permeable-Phenotype (%): 5% and 2%
  Population Mitochondria Different-Phenotype (%): 0%
  Population Mitotic Cells (%): 23% and 39%
  Population Normal (%): 100%
  Population Pyknosed Nuclei (%): 13% and 15%
  Population Tubulin-Different-Phenotype (%): 8% and 5%
  Total Cell Count: 154 and 186
Fibroblast; [6]
  Population Apoptotic (%): 71% and 83%
  Population Fragmented Nuclei (%): 8% and 15%
  Population Healthy Nuclei (%): 36% and 28%
  Population Hoechst High Intensity Objects (%): 0% and 1%
  Population Membrane Permeable-Phenotype (%): 26% and 22%
  Population Mitochondria Different-Phenotype (%): 8% and 2%
  Population Mitotic Cells (%): 28% and 16%
  Population Normal (%): 99% and 98%
  Population Pyknosed Nuclei (%): 54% and 56%
  Population Tubulin-Different-Phenotype (%): 78% and 65%
  Total Cell Count: 233 and 237
U2OS; [1]
  Population Apoptotic (%): 50% and 60%
  Population Healthy Nuclei (%): 48% and 86%
  Population Hoechst High Intensity Objects (%): 0%
  Population Membrane Permeable-Phenotype (%): 0% and 3%
  Population Mitochondria Different-Phenotype (%): 5% and 3%
  Population Mitotic Cells (%): 50% and 39%
  Population Normal (%): 100%
  Population Pyknosed Nuclei (%): 14% and 12%
  Population Tubulin-Different-Phenotype (%): 55% and 75%
U2OS; [2]
  Population Apoptotic (%): 93% and 59%
  Population Fragmented Nuclei (%): 16% and 12%
  Population Healthy Nuclei (%): 41% and 57%
  Population Hoechst High Intensity Objects (%): 0%
  Population Membrane Permeable-Phenotype (%): 20% and 21%
  Population Mitochondria Different-Phenotype (%): 33% and 16%
  Population Normal (%): 100% and 99%
  Population Pyknosed Nuclei (%): 41% and 30%
  Population Tubulin-Different-Phenotype (%): 40% and 48%
U2OS; [3]
  Population Apoptotic (%): 66% and 60%
  Population Healthy Nuclei (%): 40% and 87%
  Population Hoechst High Intensity Objects (%): 0%
  Population Membrane Permeable-Phenotype (%): 0% and 3%
  Population Mitochondria Different-Phenotype (%): 0% and 1%
  Population Mitotic Cells (%): 33% and 40%
  Population Normal (%): 100% and 99%
  Population Pyknosed Nuclei (%): 19% and 9%
  Population Tubulin-Different-Phenotype (%): 63% and 79%
U2OS; [4]
  Population Apoptotic (%): 90% and 75%
  Population Fragmented Nuclei (%): 8% and 11%
  Population Healthy Nuclei (%): 31%
  Population Hoechst High Intensity Objects (%): 0%
  Population Membrane Permeable-Phenotype (%): 36% and 21%
  Population Mitochondria Different-Phenotype (%): 27% and 46%
  Population Mitotic Cells (%): 9% and 24%
  Population Normal (%): 100% and 99%
  Population Pyknosed Nuclei (%): 60% and 56%
  Population Tubulin-Different-Phenotype (%): 36% and 69%
U2OS; [5]
  Population Apoptotic (%): 85% and 68%
  Population Healthy Nuclei (%): 65% and 88%
  Population Hoechst High Intensity Objects (%): 0%
  Population Membrane Permeable-Phenotype (%): 2% and 1%
  Population Mitochondria Different-Phenotype (%): 0%
  Population Mitotic Cells (%): 14% and 31%
  Population Normal (%): 100%
  Population Pyknosed Nuclei (%): 11% and 8%
  Population Tubulin-Different-Phenotype (%): 70% and 85%
U2OS; [6]
  Population Apoptotic (%): 78% and 88%
  Population Fragmented Nuclei (%): 30% and 10%
  Population Healthy Nuclei (%): 23% and 24%
  Population Hoechst High Intensity Objects (%): 0% and 2%
  Population Membrane Permeable-Phenotype (%): 40% and 37%
  Population Mitochondria Different-Phenotype (%): 40% and 37%
  Population Mitotic Cells (%): 21% and 11%
  Population Normal (%): 100% and 97%
  Population Pyknosed Nuclei (%): 45% and 65%
  Population Tubulin-Different-Phenotype (%): 40% and 52%
HEK-293T; [1]
  Population Apoptotic (%): 40% and 44%
  Population Fragmented Nuclei (%): 3% and 2%
  Population Healthy Nuclei (%): 83% and 84%
  Population Hoechst High Intensity Objects (%): 5%
  Population Membrane Permeable-Phenotype (%): 2% and 3%
  Population Mitochondria Different-Phenotype (%): 19% and 9%
  Population Mitotic Cells (%): 59% and 55%
  Population Normal (%): 94%
  Population Pyknosed Nuclei (%): 12%
  Population Tubulin-Different-Phenotype (%): 52% and 40%
  Total Cell Count: 571 and 680
HEK-293T; [2]
  Population Apoptotic (%): 52% and 47%
  Population Fragmented Nuclei (%): 12% and 6%
  Population Healthy Nuclei (%): 71% and 78%
  Population Hoechst High Intensity Objects (%): 8% and 10%
  Population Membrane Permeable-Phenotype (%): 8% and 3%
  Population Mitochondria Different-Phenotype (%): 54% and 57%
  Population Mitotic Cells (%): 47% and 52%
  Population Normal (%): 91% and 89%
  Population Pyknosed Nuclei (%): 16% and 15%
  Population Tubulin-Different-Phenotype (%): 92% and 93%
  Total Cell Count: 474 and 388
HEK-293T; [3]
  Population Apoptotic (%): 35% and 31%
  Population Fragmented Nuclei (%): 5% and 4%
  Population Healthy Nuclei (%): 86%
  Population Hoechst High Intensity Objects (%): 8% and 6%
  Population Membrane Permeable-Phenotype (%): 2% and 5%
  Population Mitochondria Different-Phenotype (%): 5% and 4%
  Population Mitotic Cells (%): 65% and 68%
  Population Normal (%): 91% and 93%
  Population Pyknosed Nuclei (%): 7% and 8%
  Population Tubulin-Different-Phenotype (%): 33% and 30%
  Total Cell Count: 908 and 972
HEK-293T; [4]
  Population Apoptotic (%): 55% and 37%
  Population Fragmented Nuclei (%): 4% and 9%
  Population Healthy Nuclei (%): 86% and 77%
  Population Hoechst High Intensity Objects (%): 12% and 11%
  Population Membrane Permeable-Phenotype (%): 3% and 7%
  Population Mitochondria Different-Phenotype (%): 42% and 52%
  Population Mitotic Cells (%): 44% and 62%
  Population Normal (%): 87% and 88%
  Population Pyknosed Nuclei (%): 9% and 12%
  Population Tubulin-Different-Phenotype (%): 91% and 90%
  Total Cell Count: 478 and 532
HEK-293T; [5]
  Population Apoptotic (%): 9% and 8%
  Population Fragmented Nuclei (%): 10% and 11%
  Population Healthy Nuclei (%): 85%
  Population Hoechst High Intensity Objects (%): 9%
  Population Membrane Permeable-Phenotype (%): 6%
  Population Mitochondria Different-Phenotype (%): 1% and 0%
  Population Mitotic Cells (%): 90% and 91%
  Population Normal (%): 90%
  Population Pyknosed Nuclei (%): 3%
  Population Tubulin-Different-Phenotype (%): 14% and 16%
  Total Cell Count: 2214 and 2329
HEK-293T; [6]
  Population Apoptotic (%): 43% and 56%
  Population Fragmented Nuclei (%): 7% and 3%
  Population Healthy Nuclei (%): 79% and 86%
  Population Hoechst High Intensity Objects (%): 10% and 13%
  Population Membrane Permeable-Phenotype (%): 5% and 2%
  Population Mitochondria Different-Phenotype (%): 39% and 30%
  Population Mitotic Cells (%): 56% and 43%
  Population Normal (%): 89% and 86%
  Population Pyknosed Nuclei (%): 12% and 9%
  Population Tubulin-Different-Phenotype (%): 74% and 66%
  Total Cell Count: 578 and 533

Source: ChEMBL document CHEMBL5303300, “EUbOPEN Chemogenomics Library - Multiplex” (2023)
